In brackets after ≈: the same amount, converted by molar mass.
Key:
Staphylococcus aureus [1] = test: In vitro antibacterial activity against gram-positive Staphylococcus aureus 1775; type: functional
Outline: (§1)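 Agar dilution MIC determination following the National Committee for Clinical Laboratory Standards recommendations.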

Streptococcus pyogenes [2] = test: In vitro antibacterial activity against gram positive Streptococcus pyogenes 930; type: functional; conditions: Streptococcus pyogenes; read-out: MIC; outline: as §1
Pseudomonas aeruginosa [3] = test: In vitro antibacterial activity against Gram-negative Pseudomonas aeruginosa 5007; type: functional; conditions: Pseudomonas aeruginosa; read-out: MIC; outline: as §1
Mus musculus [4] = test: n vivo efficacy against Streptococcus pneumoniae ATCC 6303 in mouse protection test after administration by oral gavage; type: functional
Outline: (§2)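 Mouse protection model: mice infected intravenously with 100-fold LD50 of the organism. Compound given by subcutaneous injection or oral gavage at 1 and 5 h after infection, over a dose range. Deaths tracked for 7 days post-inoculation. ED50 is the dose giving 50% survival of treated mice over the trial.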

Staphylococcus aureus [5] = test: In vitro antibacterial activity against gram-positive Staphylococcus aureus NCTC 10649M; type: functional; conditions: Staphylococcus aureus, NCTC 10649; read-out: MIC; outline: as §1
Escherichia coli [6] = test: In vivo efficacy against Escherichia coli JUHL in mouse protection test after p.o. administration.; type: functional; conditions: Escherichia coli, po; read-out: ED50; outline: as §2
Staphylococcus aureus [7] = test: In vivo efficacy against Staphylococcus aureus NCTC 10649M in mouse; type: functional; conditions: Staphylococcus aureus; read-out: ED50; outline: as §2
Escherichia coli [8] = test: In vitro antibacterial activity against gram negative Escherichia coli KNK 437; type: functional; outline: as §1
Pseudomonas aeruginosa [9] = test: (§3) In vivo efficacy against Pseudomonas aeruginosa 5007 in mouse protection test after subcutaneous administration; type: functional; outline: as §2
Pseudomonas aeruginosa [10] = test: (§4) In vivo efficacy against Pseudomonas aeruginosa 5007 in mouse protection test after administration by oral gavage; type: functional; outline: as §2
Staphylococcus aureus [11] = test: In vivo efficacy against Staphylococcus aureus NCTC 10649M in mouse protection test after p.o. administration.; type: functional; conditions: Staphylococcus aureus, po; read-out: ED50; outline: as §2
Burkholderia cepacia = test: In vitro antibacterial activity against gram negative Pseudomonas cepacia 2961; type: functional; outline: as §1
Enterococcus faecium = test: In vitro antibacterial activity against gram-positive Enterococcus faecium ATCC 8043; type: functional; outline: as §1
Pseudomonas aeruginosa [12] = test: In vitro antibacterial activity against gram negative P. aeruginosa DPHP 5263; type: functional; conditions: Pseudomonas aeruginosa, DPHP 5263; read-out: MIC; outline: as §1
Escherichia coli [13] = test: In vivo efficacy against Escherichia coli JUHL in mouse protection test after subcutaneous administration; type: functional; outline: as §2
Streptococcus pneumoniae = test: In vivo efficacy against Streptococcus pneumoniae ATCC 6303 in mouse protection test after s.c. administration.; type: functional; conditions: Streptococcus pneumoniae, sc; read-out: ED50; outline: as §2
Mus musculus [14] = test: as §3; type: functional; conditions: sc; outline: as §2
Mus musculus [15] = test: In vivo efficacy against Staphylococcus aureus NCTC 10649M in mouse protection test after administration by subcutaneous administration; type: functional; conditions: sc; outline: as §2
Staphylococcus aureus [16] = test: In vitro antibacterial activity against gram-positive Staphylococcus aureus NCTC 10649M
Streptococcus pyogenes [17] = test: In vitro antibacterial activity against Streptococcus pyogenes 930 an erythromycin-resistant; type: functional
Outline: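 MIC by agar dilution following National Committee for Clinical Laboratory Standards recommendations. P. cepacia 2961 is a ciprofloxacin-resistant strain; S. pyogenes 930 is erythromycin-resistant.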

Mus musculus [18] = test: In vivo efficacy against Streptococcus pneumoniae ATCC 6303 in mouse protection test after subcutaneous administration; type: functional; conditions: sc; outline: as §2
Mus musculus [19] = test: In vivo efficacy against Staphylococcus aureus NCTC 10649M in mouse protection test after administration by oral gavage; type: functional
Mus musculus [20] = test: In vivo efficacy against Streptococcus pneumoniae ATCC 6303 in mouse protection test after administration by oral gavage; type: functional; outline: as §2
Pseudomonas aeruginosa [21] = test: Not Plasmodium species; type: functional
Mus musculus [22] = test: In vivo antibacterial activity (dose protecting 50% mice)against Gram-positive S aureus NCTC 10649M after subcutaneous administration.; type: functional; conditions: sc; outline: as §2
Mus musculus [23] = test: In vivo efficacy against Escherichia coli JUHL in mouse protection test after administration by oral gavage; type: functional; outline: as §2
Mus musculus [24] = test: as §4; type: functional; outline: as §2
Mus musculus [25] = test: In vivo efficacy against Streptococcus pneumoniae ATCC 6303 in mouse protection test after administration by oral gavage.; type: functional; outline: as §2
Mus musculus [26] = test: In vivo efficacy against Escherichia coli JUHL in mouse protection test after administration by oral gavage.; type: functional; outline: as §2
[27] = Staphylococcus aureus, read-out: MIC
[28] = Escherichia coli, read-out: MIC
[29] = Pseudomonas aeruginosa, sc, read-out: ED50
[30] = Pseudomonas aeruginosa, po, read-out: ED50
[31] = Burkholderia cepacia, read-out: MIC
[32] = Enterococcus faecium, ATCC 8043, read-out: MIC
[33] = Escherichia coli, sc, read-out: ED50

SMILES | MIC (Staphylococcus aureus [1]; [27]) [µg/mL] | MIC (Streptococcus pyogenes [2]) [µg/mL] | MIC (Pseudomonas aeruginosa [3]) [µg/mL] | MIC (Staphylococcus aureus [5]) [µg/mL] | ED50 (Escherichia coli [6]) [mg/kg] | ED50 (Staphylococcus aureus [7]) [mg/kg] | MIC (Escherichia coli [8]; [28]) [µg/mL] | ED50 (Pseudomonas aeruginosa [9]; [29]) [mg/kg] | ED50 (Staphylococcus aureus [11]) [mg/kg] | MIC (Burkholderia cepacia; [31]) [µg/mL] | MIC (Enterococcus faecium; [32]) [µg/mL] | MIC (Pseudomonas aeruginosa [12]) [µg/mL] | ED50 (Escherichia coli [13]; [33]) [mg/kg] | other results
Cc1c(N2CC[C@H](NCCF)C2)c(F)cn2c(=O)c(C(=O)O)cc(C3CC3)c12 | 0.39 (≈ 0.996 µM) | 0.1 (≈ 0.255 µM) | 0.78 (≈ 1.99 µM) | 0.01 (≈ 0.0255 µM) | 17.2 | 1.1 | 0.2 (≈ 0.511 µM) | > 32 | 7.5 | 3.1 (≈ 7.92 µM) | 0.1 (≈ 0.255 µM) | 12.5 (≈ 31.9 µM) | 4.9 | ED50 (Mus musculus [4]): 9.9 mg/kg; ED50 (Pseudomonas aeruginosa [10]; [30]): > 50 mg/kg
Cc1c(N2CCC[C@H](NC3CC3)C2)c(F)cn2c(=O)c(C(=O)O)cc(C3CC3)c12 | 0.39 (≈ 0.976 µM) | 0.02 (≈ 0.0501 µM) | 0.2 (≈ 0.501 µM) | 0.01 (≈ 0.025 µM) | – | 0.8 | 0.05 (≈ 0.125 µM) | – | – | 0.78 (≈ 1.95 µM) | 0.1 (≈ 0.25 µM) | 3.1 (≈ 7.76 µM) | > 5 | ED50 (Streptococcus pneumoniae): 4.3 mg/kg; ED50 (Mus musculus [14]): > 32 mg/kg
Cc1c(N2C[C@@H]3CCN[C@@H]3C2)c(F)cn2c(=O)c(C(=O)O)cc(C3CC3)c12 (stereo in doubt) | – | – | – | – | 1.1 | – | – | – | 1.5 | – | – | – | – | MIC (Staphylococcus aureus [1]): 3.1 µg/mL (≈ 8.35 µM); ED50 (Mus musculus [15]): 0.6 mg/kg; MIC (Staphylococcus aureus [16]): 0.05 µg/mL (≈ 0.135 µM); MIC (Escherichia coli [8]): 0.1 µg/mL (≈ 0.269 µM); ED50 (Pseudomonas aeruginosa [9]): 5 mg/kg; ED50 (Pseudomonas aeruginosa [10]): 17.9 mg/kg; MIC (Burkholderia cepacia): 0.78 µg/mL (≈ 2.1 µM); MIC (Enterococcus faecium): 0.1 µg/mL (≈ 0.269 µM); ED50 (Escherichia coli [13]): 0.5 mg/kg
Cc1c(N2C[C@@H](C)[C@H](N)C2)c(F)cn2c(=O)c(C(=O)O)cc(C3CC3)c12 | 0.78 (≈ 2.17 µM) | – | 0.2 (≈ 0.556 µM) | 0.02 (≈ 0.0556 µM) | – | – | 0.05 (≈ 0.139 µM) | – | – | 0.78 (≈ 2.17 µM) | 0.05 (≈ 0.139 µM) | 1.56 (≈ 4.34 µM) | – | MIC (Streptococcus pyogenes [17]): 0.05 µg/mL (≈ 0.139 µM)
O=C(O)c1cn(C2CC2)c2cc(N3CCNCC3)c(F)cc2c1=O [CIPROFLOXACIN] | > 100 | – | – | 0.39 (≈ 1.18 µM) | 1.3 | 3.6 | – | 2.4 | – | 6.2 (≈ 18.7 µM) | 0.39 (≈ 1.18 µM) | – | 0.2 | ED50 (Mus musculus [18]): 37.4 mg/kg; ED50 (Mus musculus [19]): 25 mg/kg; ED50 (Mus musculus [20]): > 100 mg/kg; ED50 (Pseudomonas aeruginosa [10]; [30]): 20 mg/kg; MIC (Pseudomonas aeruginosa [21]): 0.1 µg/mL (≈ 0.302 µM)
Cc1c(N2C[C@@H]3CCN[C@@H]3C2)c(F)cn2c(=O)c(C(=O)O)cc(C3CC3)c12 (stereo in doubt; 3gg) | – | – | – | 0.02 (≈ 0.0538 µM) | – | 5 | 0.2 (≈ 0.538 µM) | 6.4 | – | 1.56 (≈ 4.2 µM) | 0.05 (≈ 0.135 µM) | – | 0.4 | MIC (Staphylococcus aureus [1]): 0.39 µg/mL (≈ 1.05 µM); ED50 (Mus musculus [20]): 7.6 mg/kg; ED50 (Mus musculus [22]): 0.7 mg/kg; ED50 (Pseudomonas aeruginosa [10]): 39.1 mg/kg; ED50 (Mus musculus [23]): 2.5 mg/kg
CCN[C@H]1CCN(c2c(F)cn3c(=O)c(C(=O)O)cc(C4CC4)c3c2C)C1 | 1.56 (≈ 4.18 µM) | 0.1 (≈ 0.268 µM) | 0.39 (≈ 1.04 µM) | 0.05 (≈ 0.134 µM) | – | 1 | 0.2 (≈ 0.536 µM) | > 8 | 7.7 | 3.1 (≈ 8.3 µM) | 0.1 (≈ 0.268 µM) | 6.2 (≈ 16.6 µM) | 0.6 | ED50 (Streptococcus pneumoniae): 2.9 mg/kg; ED50 (Mus musculus [24]): > 50 mg/kg; ED50 (Mus musculus [25]): 7.9 mg/kg; ED50 (Mus musculus [26]): 3 mg/kg

Source: ChEMBL document CHEMBL1132437, “Synthesis and antimicrobial activity of 4H-4-oxoquinolizine derivatives: consequences of structural modification at the C-8 position” (1999)
